Legend:
[1] = molecular target: T1, cGMP-dependent 3',5'-cyclic phosphodiesterase (Homo sapiens, UniProt O00408); assay: Inhibition of recombinant full length GST-tagged PDE2A (unknown origin) expressed in baculovirus infected Sf9 insect cells using TAMRA-cGMP as substrate incubated for 1.5 hrs by IMAP-FP assay
Method in brief: (§1)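 PDE enzymes incubated with compound or vehicle and 50 nM TAMRA-cGMP or FAM-cAMP substrate for 1.5 h at 30 °C. Activity read by IMAP fluorescence polarization. IC50 from 10 concentrations, at least two replicates each, fitted by four-parameter logistic. Dose–response repeated at least twice; mean of at least two experiments.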

[2] = Protein binding in human plasma assessed as bound fraction by HPLC-MS/MS analysis; assay type: ADME, cell-free; conditions: read-out: PPB (converted)
Method in brief: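 Human plasma spiked with compound at 10 μM, 1% DMSO final. Dialyzed against PBS pH 7.4 for 4 h at 37 °C. Both compartments diluted, acetonitrile-precipitated and quantified by HPLC-MS/MS. An undialyzed spiked control served for recovery; duplicates.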

Homo sapiens [3] = organism: Homo sapiens; assay: Selectivity ratio of IC50 for recombinant full length GST-tagged PDE6C (unknown origin) expressed in baculovirus infected Sf9 insect cells to IC50 for recombinant full length GST-tagged PDE5A1 (unknown origin) expressed in baculovirus infected Sf9 insect cells using TAMRA-cGMP as substrate incubated for 1.5 hrs by IMAP-FP assay using TAMRA-cGMP as substrate incubated for 1.5 hrs by IMAP-FP assay
[4] = Observed AUC (0 to infinity) in C57BL/6N mouse at 150 mg/kg, po administered as single dose measured up to 8 hrs by LC-MS/MS analysis; assay type: ADME, organism-based; set-up: route oral, dose 150 mg/kg, time <=8; conditions: in vivo
[5] = Observed clearance in C57BL/6N mouse at 150 mg/kg, po administered as single dose measured up to 8 hrs by LC-MS/MS analysis; assay type: ADME, organism-based; conditions: in vivo
[6] = Toxicity in athymic nude-Foxn1nu mouse assessed as drug tolerance at 50 to 150 mg/kg, po bid for 28 days; assay type: organism-based; conditions: in vivo, 672 h, dose 50-150 mg/kg, time 28 day
Method in brief: (§2)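 Female athymic nude-Foxn1nu mice, 8–9 weeks, 18–24 g, n=4 per group. Oral gavage at 50, 100 or 150 mg/kg twice daily, or vehicle, for 28 days. Formulation ethanol/water/Maalox (7:3:90, v/v/v). Toxicity signs monitored daily. Body weight recorded daily in week 1, then twice weekly, as percent change from starting weight.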

[7] = molecular target: 3',5'-cyclic-AMP phosphodiesterase 4B (Homo sapiens, UniProt Q07343); assay: Inhibition of recombinant full length GST-tagged PDE4B2 (unknown origin) expressed in baculovirus infected Sf9 insect cells using FAM-cAMP as substrate incubated for 1.5 hrs by IMAP-FP assay; method in brief: as §1
Chain of 3',5'-cyclic-AMP phosphodiesterase 4B (Q07343 whole entry): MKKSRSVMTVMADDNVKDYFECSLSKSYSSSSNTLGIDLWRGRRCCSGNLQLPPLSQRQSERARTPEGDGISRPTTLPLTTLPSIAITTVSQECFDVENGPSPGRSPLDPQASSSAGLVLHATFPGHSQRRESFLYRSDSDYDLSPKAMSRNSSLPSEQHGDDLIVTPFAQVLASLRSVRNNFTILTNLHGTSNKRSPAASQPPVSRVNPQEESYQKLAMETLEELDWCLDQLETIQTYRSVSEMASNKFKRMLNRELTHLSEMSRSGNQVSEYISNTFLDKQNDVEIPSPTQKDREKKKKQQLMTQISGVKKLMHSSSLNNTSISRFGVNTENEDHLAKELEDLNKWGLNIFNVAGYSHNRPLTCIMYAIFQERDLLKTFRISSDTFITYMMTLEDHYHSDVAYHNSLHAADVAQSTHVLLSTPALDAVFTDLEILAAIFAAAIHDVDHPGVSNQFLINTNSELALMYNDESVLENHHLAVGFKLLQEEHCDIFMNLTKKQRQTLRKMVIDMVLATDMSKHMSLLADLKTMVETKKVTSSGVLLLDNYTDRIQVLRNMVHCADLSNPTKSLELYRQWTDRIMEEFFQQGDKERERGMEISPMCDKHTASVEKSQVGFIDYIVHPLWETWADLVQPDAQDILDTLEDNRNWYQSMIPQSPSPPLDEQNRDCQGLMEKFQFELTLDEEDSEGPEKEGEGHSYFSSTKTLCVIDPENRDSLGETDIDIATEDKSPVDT

[8] = Toxicity in athymic nude-Foxn1nu mouse assessed as body weight gain at 50 to 150 mg/kg, po bid for 28 days; assay type: organism-based; conditions: in vivo, 672 h, dose 50-150 mg/kg, time 28 day; method in brief: as §2
[9] = molecular target: cAMP and cAMP-inhibited cGMP 3',5'-cyclic phosphodiesterase 10A (Homo sapiens, UniProt Q9Y233); assay: Inhibition of recombinant GST-tagged full length PDE10A2 (unknown origin) expressed in baculovirus infected Sf9 insect cells using TAMRA-cGMP as substrate incubated for 1.5 hrs by IMAP-FP assay; method in brief: as §1
Chain of cAMP and cAMP-inhibited cGMP 3',5'-cyclic phosphodiesterase 10A (Q9Y233 whole entry): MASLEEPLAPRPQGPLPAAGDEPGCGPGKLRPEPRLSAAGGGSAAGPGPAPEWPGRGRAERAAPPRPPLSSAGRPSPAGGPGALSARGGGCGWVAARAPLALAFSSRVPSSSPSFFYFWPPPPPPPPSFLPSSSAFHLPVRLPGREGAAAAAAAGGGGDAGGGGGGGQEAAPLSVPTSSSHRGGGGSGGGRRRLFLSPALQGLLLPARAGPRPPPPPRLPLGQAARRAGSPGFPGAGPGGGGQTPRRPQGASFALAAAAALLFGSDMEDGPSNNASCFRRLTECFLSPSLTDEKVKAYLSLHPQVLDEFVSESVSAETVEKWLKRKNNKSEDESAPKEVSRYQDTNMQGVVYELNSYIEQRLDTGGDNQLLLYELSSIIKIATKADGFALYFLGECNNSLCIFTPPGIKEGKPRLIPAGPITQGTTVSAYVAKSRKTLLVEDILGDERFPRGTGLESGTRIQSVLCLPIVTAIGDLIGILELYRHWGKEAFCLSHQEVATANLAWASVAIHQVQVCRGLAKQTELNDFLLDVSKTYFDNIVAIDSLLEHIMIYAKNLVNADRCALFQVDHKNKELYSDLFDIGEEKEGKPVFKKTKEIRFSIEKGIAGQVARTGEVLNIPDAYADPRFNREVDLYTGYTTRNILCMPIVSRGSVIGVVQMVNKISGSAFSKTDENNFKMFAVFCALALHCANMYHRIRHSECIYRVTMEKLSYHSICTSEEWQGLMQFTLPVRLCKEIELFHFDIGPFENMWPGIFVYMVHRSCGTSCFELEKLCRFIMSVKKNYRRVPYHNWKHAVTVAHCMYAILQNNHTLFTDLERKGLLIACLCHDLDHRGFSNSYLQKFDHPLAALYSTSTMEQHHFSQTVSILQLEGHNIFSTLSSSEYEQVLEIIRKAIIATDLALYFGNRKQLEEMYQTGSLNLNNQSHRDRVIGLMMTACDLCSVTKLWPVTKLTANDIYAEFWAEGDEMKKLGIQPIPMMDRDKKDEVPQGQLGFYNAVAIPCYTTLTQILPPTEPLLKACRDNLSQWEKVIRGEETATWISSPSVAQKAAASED

[10] = molecular target: T1, cGMP-dependent 3',5'-cyclic phosphodiesterase; assay: Inhibition of recombinant full length GST-tagged PDE2A (unknown origin) expressed in baculovirus infected Sf9 insect cells using FAM-cAMP as substrate incubated for 1.5 hrs by IMAP-FP assay; method in brief: as §1
[11] = Toxicity in athymic nude-Foxn1nu mouse at 50 to 150 mg/kg, po bid for 28 days; assay type: organism-based; conditions: in vivo, 672 h, dose 50-150 mg/kg, time 28 day; method in brief: as §2
[12] = molecular target: T2, cGMP-specific 3',5'-cyclic phosphodiesterase (Homo sapiens, UniProt O76074); assay: Inhibition of PDE5A in HEK293 cells stably transfected with cGMP biosensor assessed as increase in SNP-induced intracellular cGMP level measured after 90 mins by luminescence assay; assay type: cell-based
[13] = molecular target: High affinity cGMP-specific 3',5'-cyclic phosphodiesterase 9A (Homo sapiens, UniProt O76083); assay: Inhibition of recombinant GST-tagged full length PDE9A2 (unknown origin) expressed in baculovirus infected Sf9 insect cells using substrate incubated for 1.5 hrs by IMAP-FP assay
Chain of High affinity cGMP-specific 3',5'-cyclic phosphodiesterase 9A (O76083 whole entry): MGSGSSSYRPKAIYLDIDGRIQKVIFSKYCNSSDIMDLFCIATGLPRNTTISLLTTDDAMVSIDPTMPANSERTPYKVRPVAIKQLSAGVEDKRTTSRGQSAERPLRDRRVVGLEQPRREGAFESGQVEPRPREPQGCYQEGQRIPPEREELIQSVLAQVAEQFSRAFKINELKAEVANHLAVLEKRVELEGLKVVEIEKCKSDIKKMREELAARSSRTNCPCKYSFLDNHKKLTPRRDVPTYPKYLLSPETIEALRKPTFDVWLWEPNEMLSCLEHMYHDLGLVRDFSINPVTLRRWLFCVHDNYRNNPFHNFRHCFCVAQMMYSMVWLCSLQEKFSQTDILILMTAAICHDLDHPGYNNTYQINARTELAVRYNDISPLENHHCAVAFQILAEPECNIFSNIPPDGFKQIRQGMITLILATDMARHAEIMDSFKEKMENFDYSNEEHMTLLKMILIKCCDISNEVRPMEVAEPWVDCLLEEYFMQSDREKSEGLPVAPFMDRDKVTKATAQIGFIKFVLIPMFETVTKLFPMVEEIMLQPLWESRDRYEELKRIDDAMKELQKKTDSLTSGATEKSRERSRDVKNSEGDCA

[14] = Cmax in C57BL/6N mouse at 150 mg/kg, po administered as single dose measured up to 8 hrs by LC-MS/MS analysis; assay type: ADME, organism-based; set-up: route oral, dose 150 mg/kg, time <=8; conditions: in vivo
[15] = Half life in C57BL/6N mouse at 150 mg/kg, po administered as single dose measured up to 8 hrs by LC-MS/MS analysis; assay type: ADME, organism-based; conditions: in vivo
[16] = Toxicity in athymic nude-Foxn1nu mouse assessed as effect on liver at 50 to 150 mg/kg, po bid for 28 days; assay type: organism-based; conditions: in vivo, 672 h, dose 50-150 mg/kg, time 28 day
[17] = molecular target: cGMP-inhibited 3',5'-cyclic phosphodiesterase 3A (Homo sapiens, UniProt Q14432); assay: Inhibition of recombinant GST-tagged PDE3A (669 to end residues) (unknown origin) expressed in baculovirus infected Sf9 insect cells using FAM-cAMP as substrate incubated for 1.5 hrs by IMAP-FP assay; method in brief: as §1
[18] = Toxicity in athymic nude-Foxn1nu mouse assessed as effect on kidney at 50 to 150 mg/kg, po bid for 28 days; assay type: organism-based; conditions: in vivo, 672 h, dose 50-150 mg/kg, time 28 day
[19] = molecular target: Dual 3',5'-cyclic-AMP and -GMP phosphodiesterase 11A (Homo sapiens, UniProt Q9HCR9); assay: Inhibition of recombinant GST-tagged full length PDE11A4 (unknown origin) expressed in baculovirus infected Sf9 insect cells using FAM-cAMP as substrate incubated for 1.5 hrs by IMAP-FP assay; method in brief: as §1
[20] = human, microsomes, 1 h, 1 µM
[21] = molecular target: T2, cGMP-specific 3',5'-cyclic phosphodiesterase; assay: Inhibition of recombinant 6His-tagged PDE5A1 catalytic domain (unknown origin) expressed in Escherichia coli using TAMRA-cGMP or FAM-cAMP as substrate incubated for 1.5 hrs by IMAP-FP assay
[22] = Toxicity in athymic nude-Foxn1nu mouse assessed as effect on spleen at 50 to 150 mg/kg, po bid for 28 days; assay type: organism-based; conditions: in vivo, 672 h, dose 50-150 mg/kg, time 28 day
[23] = Toxicity in athymic nude-Foxn1nu mouse assessed as body weight loss at 50 to 150 mg/kg, po bid measured immediately relative to control; assay type: organism-based; conditions: in vivo, dose 50-150 mg/kg; method in brief: as §2
[24] = molecular target: Dual specificity calcium/calmodulin-dependent 3',5'-cyclic nucleotide phosphodiesterase 1A (Homo sapiens, UniProt P54750); assay: Inhibition of recombinant full length GST-tagged PDE1A (unknown origin) expressed in baculovirus infected Sf9 insect cells using TAMRA-cGMP as substrate incubated for 1.5 hrs by IMAP-FP assay; method in brief: as §1
Chain of Dual specificity calcium/calmodulin-dependent 3',5'-cyclic nucleotide phosphodiesterase 1A (P54750 whole entry): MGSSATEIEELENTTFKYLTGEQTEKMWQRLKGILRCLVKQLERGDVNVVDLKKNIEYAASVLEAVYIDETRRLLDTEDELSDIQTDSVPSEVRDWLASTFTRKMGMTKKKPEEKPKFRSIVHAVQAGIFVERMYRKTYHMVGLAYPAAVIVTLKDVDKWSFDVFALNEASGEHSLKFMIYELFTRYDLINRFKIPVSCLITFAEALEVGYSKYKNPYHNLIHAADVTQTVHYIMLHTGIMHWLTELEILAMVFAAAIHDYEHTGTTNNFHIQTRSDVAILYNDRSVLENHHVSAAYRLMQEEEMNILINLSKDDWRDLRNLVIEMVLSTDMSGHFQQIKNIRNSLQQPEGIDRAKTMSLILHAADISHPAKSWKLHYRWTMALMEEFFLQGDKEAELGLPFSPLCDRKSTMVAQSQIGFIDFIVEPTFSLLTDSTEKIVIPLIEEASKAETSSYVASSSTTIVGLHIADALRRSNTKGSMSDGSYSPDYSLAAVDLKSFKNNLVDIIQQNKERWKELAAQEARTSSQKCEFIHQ

[25] = molecular target: Cone cGMP-specific 3',5'-cyclic phosphodiesterase subunit alpha' (Homo sapiens, UniProt P51160); assay: Inhibition of recombinant full length GST-tagged PDE6C (unknown origin) expressed in baculovirus infected Sf9 insect cells at 15 uM using TAMRA-cGMP as substrate incubated for 1.5 hrs by IMAP-FP assay relative to control
Chain of Cone cGMP-specific 3',5'-cyclic phosphodiesterase subunit alpha' (P51160 whole entry): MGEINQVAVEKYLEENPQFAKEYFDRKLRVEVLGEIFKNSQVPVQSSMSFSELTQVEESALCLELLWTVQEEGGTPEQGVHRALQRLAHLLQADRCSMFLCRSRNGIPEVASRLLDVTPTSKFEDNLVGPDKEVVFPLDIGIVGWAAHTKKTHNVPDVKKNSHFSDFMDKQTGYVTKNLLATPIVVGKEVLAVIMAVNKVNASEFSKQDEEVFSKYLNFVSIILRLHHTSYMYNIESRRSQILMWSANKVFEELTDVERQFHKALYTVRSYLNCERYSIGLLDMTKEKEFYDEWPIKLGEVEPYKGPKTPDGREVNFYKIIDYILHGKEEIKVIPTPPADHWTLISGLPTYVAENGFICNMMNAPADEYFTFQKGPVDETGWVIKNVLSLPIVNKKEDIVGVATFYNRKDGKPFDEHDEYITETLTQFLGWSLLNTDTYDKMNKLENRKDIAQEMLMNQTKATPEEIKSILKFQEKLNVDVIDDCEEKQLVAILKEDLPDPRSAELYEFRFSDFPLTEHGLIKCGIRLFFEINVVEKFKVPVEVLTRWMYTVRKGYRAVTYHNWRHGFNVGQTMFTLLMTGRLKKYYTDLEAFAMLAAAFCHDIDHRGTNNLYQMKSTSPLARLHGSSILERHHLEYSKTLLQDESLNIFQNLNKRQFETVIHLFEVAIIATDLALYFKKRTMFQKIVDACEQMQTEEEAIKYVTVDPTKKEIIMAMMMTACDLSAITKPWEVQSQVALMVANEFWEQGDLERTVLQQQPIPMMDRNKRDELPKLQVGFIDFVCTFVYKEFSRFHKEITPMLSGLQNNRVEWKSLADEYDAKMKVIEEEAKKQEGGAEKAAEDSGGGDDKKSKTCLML
Method in brief: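 PDE6 activity measured at a single 15 μM compound concentration with TAMRA-cGMP substrate. Incubated 1.5 h at 30 °C and read by IMAP fluorescence polarization; percent inhibition relative to control.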

Homo sapiens [26] = organism: Homo sapiens; assay: Selectivity ratio of IC50 for recombinant GST-tagged full length PDE11A4 (unknown origin) expressed in baculovirus infected Sf9 insect cells to IC50 for recombinant full length GST-tagged PDE5A1 (unknown origin) expressed in baculovirus infected Sf9 insect cells using TAMRA-cGMP as substrate incubated for 1.5 hrs by IMAP-FP assay using TAMRA-cGMP as substrate incubated for 1.5 hrs by IMAP-FP assay

T1 sequence (O00408 whole entry): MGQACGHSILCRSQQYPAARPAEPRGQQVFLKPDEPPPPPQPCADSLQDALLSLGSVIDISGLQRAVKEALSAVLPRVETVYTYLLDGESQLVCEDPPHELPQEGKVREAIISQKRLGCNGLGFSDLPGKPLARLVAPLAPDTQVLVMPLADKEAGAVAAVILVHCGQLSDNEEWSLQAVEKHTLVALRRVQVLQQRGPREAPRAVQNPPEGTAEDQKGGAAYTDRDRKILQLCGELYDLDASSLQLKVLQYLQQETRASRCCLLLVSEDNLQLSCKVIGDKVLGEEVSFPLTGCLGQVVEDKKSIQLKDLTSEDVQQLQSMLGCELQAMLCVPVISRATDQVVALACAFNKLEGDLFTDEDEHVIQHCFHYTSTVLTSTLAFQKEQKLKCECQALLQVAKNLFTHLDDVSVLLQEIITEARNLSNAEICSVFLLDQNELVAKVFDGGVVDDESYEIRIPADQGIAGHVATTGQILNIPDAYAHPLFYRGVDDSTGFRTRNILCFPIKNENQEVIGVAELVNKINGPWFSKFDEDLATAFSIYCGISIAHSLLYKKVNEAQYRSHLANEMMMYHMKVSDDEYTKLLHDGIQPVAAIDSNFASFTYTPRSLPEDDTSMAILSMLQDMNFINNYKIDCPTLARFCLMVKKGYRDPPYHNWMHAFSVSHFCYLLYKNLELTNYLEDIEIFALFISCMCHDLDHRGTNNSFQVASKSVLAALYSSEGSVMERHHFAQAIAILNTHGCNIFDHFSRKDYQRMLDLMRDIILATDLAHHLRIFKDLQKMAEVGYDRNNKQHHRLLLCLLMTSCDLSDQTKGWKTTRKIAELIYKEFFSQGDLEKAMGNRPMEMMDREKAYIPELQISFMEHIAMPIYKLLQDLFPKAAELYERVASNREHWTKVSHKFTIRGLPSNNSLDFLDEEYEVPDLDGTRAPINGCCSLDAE

IC50 [1]: > 10 µM
fraction unbound [2]: 0.02
AUC(0-inf) [4]: 16200 ng·h/mL
CL/F [5]: 3.09 mL/min
IC50 [7]: > 10 µM
IC50 [9]: > 10 µM
IC50 [10]: > 10 µM
EC50 [12]: 6.7 µM
IC50 [13]: > 10 µM
Cmax [14]: 4000 ng/mL
half-life [15]: 2.33 h
IC50 [17]: > 10 µM
IC50 [19]: > 10 µM
t1/2 [20]: 0.367 h
IC50 [21]: > 1 µM
IC50 [24]: > 10 µM
inhibition [25]: 50%
Compound: COc1c(F)cc(C2CC(C(C)(C)C)=NN2c2ccc(C(=O)N3CCN(C)CC3)cc2)cc1F (stereo unspecified)
Ratio IC50 (Homo sapiens [3]): > 10000
Activity [6]: Non-Toxic
Activity [8]: Non-Toxic
Activity [11]: Non-Toxic
Activity [16]: Non-Toxic
Activity [18]: Non-Toxic
Activity [22]: Non-Toxic
Activity [23]: < 5%
Ratio IC50 (Homo sapiens [26]): > 10000

— ChEMBL document CHEMBL4808175 (J Med Chem, 2021)
